Screening data (PubChem BioAssay)
Sampled rows, rich in hits. Any-hit rate of the full collection: about 4.8%.
pPAFAH FP inh: pPAFAH (human) enzyme inhibition; Q13093; recombinant pPAFAH, FP-rhodamine probe fluorescence polarization; inhibition, % at 3.39 µM; 330,000 tested, 1.5% active;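 active = inhibition above the mean inhibition across the screen plus 3 SD, cut at about 25% in these data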;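 note: inhibitors block binding of the rhodamine activity-based probe so polarization drops; 0% = enzyme with DMSO and 100% = wells lacking pPAFAH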
PAFAH1B2 inh: PAFAH1B2 (human) inhibition; AID 492953; P68402; inhibition, % at 3.39 µM; recombinant PAFAH1B2, FP-rhodamine activity probe, fluorescence polarization; 340,000 tested, 1.2% active;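 active = inhibition above the mean of all tested compounds plus 3 SD, cut at about 24% in these data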;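 note: 0% = enzyme with DMSO and 100% = wells lacking PAFAH1B2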
Target sequence (P68402 whole entry, looked up): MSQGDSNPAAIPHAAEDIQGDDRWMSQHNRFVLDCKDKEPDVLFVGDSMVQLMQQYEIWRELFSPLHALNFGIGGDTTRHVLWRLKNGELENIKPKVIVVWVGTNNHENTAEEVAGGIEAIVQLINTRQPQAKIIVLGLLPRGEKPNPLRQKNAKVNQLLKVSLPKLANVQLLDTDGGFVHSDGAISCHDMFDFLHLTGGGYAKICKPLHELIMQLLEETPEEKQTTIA
PAFAH1B3 FP inh: inhibitors of human PAFAH1B3 | recombinant PAFAH1B3, FP-rhodamine probe, fluorescence polarization | inhibition, % at 3.39 µM | 340,000 tested, 0.28% active;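 active = inhibition above the screen-wide average of all tested compounds plus 3 SD, cut at about 25% in these data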;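 note: 0% = enzyme with DMSO only and 100% = wells lacking PAFAH1B3 protein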
Target sequence (Q15102 whole entry, looked up): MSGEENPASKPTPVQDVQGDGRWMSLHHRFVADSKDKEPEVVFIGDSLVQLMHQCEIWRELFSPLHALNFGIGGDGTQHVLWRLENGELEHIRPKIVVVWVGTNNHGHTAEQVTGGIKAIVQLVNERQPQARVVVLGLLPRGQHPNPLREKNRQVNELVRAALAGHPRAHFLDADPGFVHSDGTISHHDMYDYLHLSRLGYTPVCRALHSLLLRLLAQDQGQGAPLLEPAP
NR3A LBD binder: modulates the human NR3A ligand-binding domain; NR3A LBD differential scanning fluorimetry, Tm shift; 0% = protein alone, 100% = glycine-bound protein; Tm shift relative to glycine control, % at 25 µM; 340,000 tested, 2.5% active; AID 1259313;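 active = melting temperature shift of at least 10% of the positive control shift, at one fixed dose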
PAFAH2 inh: PAFAH2 (human) inhibition. recombinant PAFAH2, FP-rhodamine activity probe, fluorescence polarization. inhibition, % at 3.39 µM. 340,000 tested, 0.99% active;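 active = inhibition above the mean over all tested compounds plus 3 SD, cut at about 30% in these data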;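 note: inhibitors block probe labeling of enzyme so polarization drops; 0% = enzyme with DMSO and 100% = wells lacking PAFAH2 protein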
UCH37 DUB inh: blocks the human deubiquitinase UCH37. 330,000 tested, 0.33% active. inhibition, % (no concentration beside the values). purified proteasome/UCH37, Ub-AMC cleavage fluorescence. Q9Y5K5;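 active = mean inhibition over replicate wells above about 20%, limit read from the data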;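 note: 0% = compound-free wells with enzyme and 100% = wells lacking proteasome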
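Material: human UCH37 enzyme supplied as purified proteasome complex. Measure: % inhibition of Ub-AMC cleavage fluorescence. Medium: pH 7.4 Tris-HCl (50 mM) with ovalbumin, ATP-MgCl2, DTT. Times: 30 min preincubation with enzyme, 25 min cleavage at room temperature. Detection: AMC fluorescence intensity at 355/460 nm.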
Numbers without * were called inactive; · = not tested or not shown.

SMILES	pPAFAH FP inh	PAFAH1B2 inh	PAFAH1B3 FP inh	NR3A LBD binder	PAFAH2 inh	UCH37 DUB inh
CNc1cnn(-c2ccccc2)c(=O)c1Cl	0	3	0	4	-2	5
CC(=O)C1=C(C)NC(SCC(=O)c2ccc(Cl)cc2Cl)=C(C#N)C1c1ccco1 (stereo not given)	28*	1	3	·	4	-6
CC(=O)N(c1ccc2oc(=O)sc2c1)S(=O)(=O)c1ccccc1	4	12	6	4	7	1
O=C(NN=Cc1cccc([N+](=O)[O-])c1)c1cc(-c2ccc3c4c(cccc24)CC3)n[nH]1	·	·	·	·	·	2
CSc1ccc(CN(C)C(=O)c2ccc(S(=O)(=O)Nc3ccccc3)cc2)cc1	32*	4	-6	-6	3	4
Cn1cnnc1Sc1ccc(C(=O)OCC(=O)Nc2cc(Cl)cc(Cl)c2)cc1[N+](=O)[O-]	8	-2	0	6	4	6
COc1ccc2nc(N/C(N)=N/C(=S)Nc3c(C)cccc3C)nc(C)c2c1	0	-1	3	24*	4	-18
CCCCOc1ccc2c(c1)C(=O)c1cc(O)ccc1-2	11	12	16	34*	11	6
C=CCNC(=S)NNC(=O)C(CCC(C)C)CC(C)(C)O (stereo not given)	3	3	0	-2	-1	31*
Cc1cc(C)n2[nH]c(=O)c(N=Nc3ccc(S(N)(=O)=O)cc3)c2n1	2	4	1	1	0	25*
COc1ccc(NC(=O)CN2CCN(S(=O)(=O)c3ccc(Br)cc3)CC2)c(OC)c1	3	20	0	2	-2	4
O=C(Cn1cc(C=NO)c2ccccc21)N1CCOCC1	·	·	·	·	·	3
O=C(Nc1ccc(Cl)cc1)Nc1ccc2c(c1)N1CCN=C1S2	12	7	10	14*	5	2
COc1cc([N+](=O)[O-])ccc1-c1ccc(C=NNC(=O)OC(C)(C)C)o1	·	·	·	·	·	10
COc1cc(/C=N/NC(=O)c2nnn(-c3nonc3N)c2C(C)C)ccc1OCc1ccccc1	-8	-10	-7	35*	-23	·
O=C(CCl)Nc1nc(-c2ccco2)c(-c2ccco2)s1	22	0	20	-1	20	3
CCOc1ccc(NC(=O)Nc2cc(-c3ccccc3)sc2C(=O)OC)cc1	1	5	-9	21*	2	-9
O=C(O)/C=C\C(=O)Nc1ccc(N2CCN(c3cccc(Cl)c3)CC2)cc1	15	0	-3	2	2	5
COc1ccc(/C=C/C(=O)OCC(=O)Nc2ccc(N3CCOCC3)cc2)cc1OC	8	0	9	-1	16	-59
CSc1nc2ccccc2cc1/C=C(\C#N)c1cccc(C)c1	-3	2	7	0	-8	·
Nc1nonc1-n1nnc(C(=O)NN=Cc2ccccc2Cl)c1CSc1ccccc1	·	·	·	·	·	4
O=C(NC1CCCC1)c1cc2nc(-c3ccccc3)cc(-c3ccccc3)n2n1	1	0	5	2	-1	-196
O=C(Nc1ccc(Cl)c(Cl)c1)Nc1nccs1	-16	-3	-5	37*	-16	·
O=C1c2ccccc2C(=O)N1c1cccc(-c2csc(Nc3ccc4c(c3)OCO4)n2)c1	15	·	·	·	·	·
O=C(CCC(=O)NN=Cc1c[nH]c2ccccc12)NCc1ccccc1	·	·	·	·	·	6
SMILES	pPAFAH FP inh	PAFAH1B2 inh	PAFAH1B3 FP inh	NR3A LBD binder	PAFAH2 inh	UCH37 DUB inh
Cc1ccc(O)c(NC(=O)c2cc([N+](=O)[O-])ccc2Cl)c1	-3	0	1	-1	-4	3
O=C(Nc1ccc2c(c1)OCO2)c1cc(-c2ccc(O)cc2)on1	-4	4	2	18*	-5	3
CC(=O)Nc1ccc(NC(=O)CSc2ccc(-c3ccc(-n4ccnc4)cc3)nn2)cc1	2	-3	-1	17*	2	4
CC1CCN(Cc2c(C(=O)N/N=C/c3cc(Cl)ccc3O)nnn2-c2nonc2N)CC1	5	3	3	9	-7	·
Cc1[nH]c2ccccc2c1C(=O)COC(=O)c1c(-c2c(F)cccc2Cl)noc1C	-6	-11	-4	29*	-21	4
O=C(COC(=O)CCC1CCCC1)NCc1ccc(Cl)cc1	30*	4	1	0	12	2
O=C(CSCC(=O)NN=Cc1ccccc1O)NN=Cc1ccccc1O	·	6	5	26*	8	3
N#Cc1c(-c2ccccc2)nc(SCC(=O)N(c2ccccc2)c2ccccc2)[nH]c1=O	0	39*	8	-15	-4	2
CC1(C(=O)NC(=S)NNC(=O)c2ccncc2)CCCCC1	4	17	0	-2	-6	10
CCOC(=O)c1ccc(NC(=O)C2CCN(C(=O)c3ccc(OC)c(OC)c3)CC2)cc1	29*	3	-3	-1	-1	3
COc1cc(NC(=O)C2CCCN(S(=O)(=O)c3ccc4[nH]c(=O)ccc4c3)C2)cc(OC)c1 (stereo not given)	4	-8	-4	12*	-3	0
O=C(N/N=C/c1cccs1)c1ccc(NC(=O)c2ccccc2Cl)cc1	0	0	2	18*	-1	·
CCC1CN(C(=O)NCc2ccccc2)c2cc(C)ccc2O1 (stereo not given)	·	36*	50*	4	71*	2
CSc1ccccc1NC(=O)COC(=O)c1c[nH]c(=O)[nH]c1=O	2	4	-3	2	0	1
COc1cccc2sc(NN)nc12	8	2	8	-1	13	0
Cc1[nH]c2ccccc2c1C=NNS(=O)(=O)c1ccccc1	·	·	·	·	·	1
Cc1ccc(-c2cc3nc(-c4ccccc4)cc(N)n3n2)cc1	9	-5	8	13*	7	-35
O=C(Nc1cccc(Cl)c1)N1CCN2C(=O)c3ccccc3C12c1ccccc1 (stereo not given)	0	25*	-3	2	-6	0
O=C(O)CCc1ccc(-c2ccc(F)cc2)n1Cc1ccco1	12	29*	-1	0	7	-3
COc1ccc(OC)c(NC(=O)c2ccc(NS(=O)(=O)c3c(C)noc3C)cc2)c1	6	3	0	3	-5	3
Cc1cc2oc(C(=O)N3CCN(Cc4ccccc4)CC3)c(C)c2cc1C	26*	5	0	-5	1	2
COc1cc(C=NN2CCCCC2)cc([N+](=O)[O-])c1O	·	·	·	·	·	11
CSc1ccc(/C=N/NC(=O)CNc2cccc3ccccc23)cc1	11	-1	1	19*	5	·
CC(=O)Oc1c(I)cc(I)cc1C(=O)Nc1ccc(Cl)cc1	25*	25*	10	16*	3	·
COc1cc(OC)c(C#N)c(S(=O)(=O)Cc2ccccc2)c1	7	4	-1	12*	-2	5
Cc1c(Cl)cccc1NCC(=O)NN=C1CCCC1	1	-2	3	0	3	2
COc1cccc(N=Nc2c(=O)[nH]n3c(=O)c4c([nH]c23)CCC4)c1	15	13	11	0	13	20*
CCC(=O)Nn1cnc2c(c1=O)C1(CCCCC1)Cc1ccccc1-2	-2	33*	4	-1	-4	5
CCOc1ccc(C(=O)Nc2ccc(NC(=O)c3ccccc3)cc2)cc1Br	0	1	10	29*	5	-10
